Experimental data from ChEMBL document CHEMBL1159115, “Piperidine-derived gamma-secretase modulators” (Bioorg Med Chem Lett, 2010).

Legend:
Gamma-secretase [1] = test: Inhibition of gamma-secretase in human SHSY5Y cells expressing human recombinant APP assessed as amyloid beta42 formation by ELISA; format: cell-based; conditions: sh-sy5y; in the assay text read “amyloid beta40 formation” for “amyloid beta42 formation”
Outline: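 SH-SY5Y cells overexpressing human APP Swedish variant were incubated with compound for 48 h. Secreted Aβ42 and Aβ40 were measured by immunoassay (MSD electrochemiluminescence or AlphaLISA).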

[2] = target: T1, Gamma-secretase (Homo sapiens) (UniProt Q96BI3+Q9NZ42+Q8WW43+P49768+Q92542+P49810); test: Inhibition of gamma-secretase in human SHSY5Y cells expressing human recombinant APP assessed as amyloid beta40 formation at 20 uM by ELISA; conditions: SH-SY5Y
[3] = Inhibition of gamma-secretase expressed in african green monkey CV1 cells coexpressing Gal4 DNA-binding/transactivation domain assessed as inhibition of notch processing by luciferase reporter assay; format: cell-based; conditions: CV-1
Gamma-secretase [4] = test: Inhibition of gamma-secretase in human SHSY5Y cells expressing human recombinant APP assessed as amyloid beta40 formation by ELISA; format: cell-based; conditions: sh-sy5y; in the assay text read “amyloid beta42 formation” for “amyloid beta40 formation”
Outline: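 SH-SY5Y cells overexpressing human APP Swedish variant exposed to compound for 48 h; Aβ40 (and Aβ42) in the cell medium quantified by ELISA, either Meso Scale Discovery or AlphaLISA format. Compounds also cross-screened for inhibition of Notch processing.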

CV-1 = test: Inhibition of gamma-secretase expressed in african green monkey CV1 cells coexpressing Gal4 DNA-binding/transactivation domain assessed as inhibition of notch processing by luciferase reporter assay at 20 uM; format: cell-based
Gamma-secretase [5] = test: Inhibition of gamma-secretase in human SHSY5Y cells expressing human recombinant APP assessed as decrease in total Abeta level after 24 hrs by DELFIA; format: cell-based; conditions: sh-sy5y
SH-SY5Y = test: Cytotoxicity against human SH-SY5Y cells after 24 hrs by WST1 assay; format: cell-based
[6] = target: T1, Gamma-secretase (Homo sapiens); test: (§1) Inhibition of gamma-secretase in human SHSY5Y cells expressing human recombinant APP assessed as decrease in Abeta42 level after 24 hrs by DELFIA; format: cell-based; conditions: SH-SY5Y
Gamma-secretase [7] = test: as §1; format: cell-based; conditions: sh-sy5y
Gamma-secretase [8] = test: Inhibition of gamma-secretase in human SHSY5Y cells expressing human recombinant APP assessed as effect on Abeta40 level after 24 hrs by DELFIA; format: cell-based; conditions: sh-sy5y
[9] = target: T1, Gamma-secretase (Homo sapiens); test: (§2) Inhibition of gamma-secretase in human SHSY5Y cells expressing human recombinant APP assessed as increase in Abeta38 level after 24 hrs by DELFIA; format: cell-based; conditions: SH-SY5Y
Gamma-secretase [10] = test: as §2; format: cell-based; conditions: sh-sy5y
[11] = Volume of distribution at steady state in dog at 1 mg/kg, iv and 1 mg/kg, po; format: ADME, organism-based, Canis lupus familiaris; conditions: in vivo, read-out: Vdss
Outline: (§3)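 Dog PK: iv and oral doses each 1 mg/kg; data from a single animal. Oral bioavailability was measured with the sodium salt in 1% methylcellulose vehicle.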

[12] = Half life in rat at 1 mg/kg, iv and 2 mg/kg, po; format: ADME, organism-based; conditions: in vivo
Outline: (§4)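 Rat PK: iv 1 mg/kg paired with oral 3 mg/kg or 2 mg/kg; values are the mean from three animals. Oral bioavailability was measured with the sodium salt in 1% methylcellulose vehicle.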

[13] = Oral bioavailability in rat at 2 mg/kg; format: ADME, organism-based; conditions: in vivo; outline: as §4
[14] = Volume of distribution at steady state in rat at 1 mg/kg, iv and 2 mg/kg, po; format: ADME, organism-based; conditions: in vivo, read-out: Vdss; outline: as §4
[15] = Half life in dog at 1 mg/kg, iv and 1 mg/kg, po; format: ADME, organism-based, Canis lupus familiaris; conditions: in vivo; outline: as §3
[16] = Clearance in dog blood at 1 mg/kg, iv and 1 mg/kg, po; format: ADME, organism-based, Canis lupus familiaris; outline: as §3
[17] = Clearance in rat blood at 1 mg/kg, iv and 2 mg/kg, po; format: ADME, organism-based; outline: as §4
[18] = Oral bioavailability in dog at 1 mg/kg; format: ADME, organism-based, Canis lupus familiaris; conditions: in vivo; outline: as §3

Compound	pIC50 (Gamma-secretase [1])	inhibition [2]	IC50 [3]	pIC50 (Gamma-secretase [4])	inhibition (CV-1)	further results
CCCC[C@H](c1ccc(C(F)(F)F)nc1)N1CC[C@@H](CC(=O)[O-])C[C@H]1c1ccc(C(F)(F)F)cc1.[Na+]	4.8	–	> 20 µM	6.2	33%	pIC50 (Gamma-secretase [5]): < 4; IC50 (SH-SY5Y): > 100 µM; Activity [6]: Dose-dependent effect; pIC50 (Gamma-secretase [7]): 6; pIC50 (Gamma-secretase [8]): 4.4; Activity [9]: Dose-dependent effect; pEC50 (Gamma-secretase [10]): 5.5
O=C([O-])C[C@@H]1CCN([C@H](CC2CCC2)c2ccc(C(F)(F)F)nc2)[C@H](c2ccc(C(F)(F)F)cc2)C1.[Na+]	5.5	–	> 20 µM	6.6	17%	–
O=C(O)Cc1ccc(-c2ccc(C(F)(F)F)cc2)c(-c2ccc(C(F)(F)F)cc2)c1	< 4.7	13%	> 20 µM	5.7	23%	pIC50 (Gamma-secretase [5]): < 4; IC50 (SH-SY5Y): > 100 µM; Activity [6]: Dose-dependent effect; pIC50 (Gamma-secretase [7]): 5.7; pIC50 (Gamma-secretase [8]): < 4; Activity [9]: Dose-dependent effect; pEC50 (Gamma-secretase [10]): 5.1
CC(C)C[C@H](c1ccc(C(F)(F)F)nc1)N1CC[C@@H](CC(=O)[O-])C[C@H]1c1ccc(C(F)(F)F)cc1.[Na+]	4.5	–	> 20 µM	6.2	25%	–
O=C([O-])C[C@@H]1CCN([C@@H](c2ccc(C(F)(F)F)nc2)C2CC2)[C@H](c2ccc(C(F)(F)F)cc2)C1.[Na+]	4.3	–	> 20 µM	5.1	23%	pIC50 (Gamma-secretase [5]): < 4; IC50 (SH-SY5Y): > 100 µM; Activity [6]: Dose-dependent effect; pIC50 (Gamma-secretase [7]): 6; pIC50 (Gamma-secretase [8]): < 4; Activity [9]: Dose-dependent effect; pEC50 (Gamma-secretase [10]): 5
O=C([O-])C[C@@H]1CCN([C@H](Cc2ccccc2)c2ccc(C(F)(F)F)nc2)[C@H](c2ccc(C(F)(F)F)cc2)C1.[Na+]	5	–	> 20 µM	5.8	34%	–
CC(C)CC[C@H](c1ncc(C(C)C)cn1)N1CC[C@@H](CC(=O)[O-])C[C@H]1c1ccc(C(F)(F)F)cc1.[Na+]	< 4.7	22%	> 20 µM	6.1	27%	–
CCC[C@@H](C(=O)O)c1cc(OCc2ccccc2)cc(-c2ccc(C(F)(F)F)cc2)c1	<= 4.8	32%	> 20 µM	–	20%	pIC50 (Gamma-secretase [5]): < 4; IC50 (SH-SY5Y): > 100 µM; Activity [6]: Dose-dependent effect; pIC50 (Gamma-secretase [7]): 5.8; IC50 (Gamma-secretase [4]): 3.98 µM; pIC50 (Gamma-secretase [8]): < 4; Activity [9]: Dose-dependent effect; pEC50 (Gamma-secretase [10]): 5.9
CC(C)CC[C@H](c1ccc(C2CC2)nc1)N1CC[C@@H](CC(=O)[O-])C[C@H]1c1ccc(C(F)(F)F)cc1.[Na+]	< 4.7	31%	> 20 µM	6.2	15%	–
CC(C)[C@H](c1ccc(C(F)(F)F)nc1)N1CC[C@@H](CC(=O)[O-])C[C@H]1c1ccc(C(F)(F)F)cc1.[Na+]	< 4.7	24%	> 20 µM	5.4	21%	pIC50 (Gamma-secretase [5]): < 4; IC50 (SH-SY5Y): > 100 µM; Activity [6]: Dose-dependent effect; pIC50 (Gamma-secretase [7]): 6; pIC50 (Gamma-secretase [8]): < 4; Activity [9]: Dose-dependent effect; pEC50 (Gamma-secretase [10]): 5
O=C([O-])C[C@@H]1CCN([C@H](CCc2ccccc2)c2ccc(C(F)(F)F)nc2)[C@H](c2ccc(C(F)(F)F)cc2)C1.[Na+]	< 4.7	40%	> 20 µM	5.7	32%	–
COCCC[C@H](c1ccc(C(F)(F)F)nc1)N1CC[C@@H](CC(=O)[O-])C[C@H]1c1ccc(C(F)(F)F)cc1.[Na+]	4.5	–	> 20 µM	5	10%	–
CC(C)CC[C@H](c1ccc(C(F)(F)F)nn1)N1CC[C@@H](CC(=O)[O-])C[C@H]1c1ccc(C(F)(F)F)cc1.[Na+]	4.6	–	> 20 µM	5.9	17%	–
O=C([O-])C[C@@H]1CCN([C@@H](c2ccc(C(F)(F)F)nc2)C2CCCCC2)[C@H](c2ccc(C(F)(F)F)cc2)C1.[Na+]	4.6	–	–	5.4	–	–
CC(C)CC[C@H](c1cnc(C(F)(F)F)cn1)N1CC[C@@H](CC(=O)[O-])C[C@H]1c1ccc(C(F)(F)F)cc1.[Na+]	4.7	–	> 20 µM	6.4	21%	–

Continued, in another order:

pIC50 (Gamma-secretase [1])	inhibition [2]	IC50 [3]	pIC50 (Gamma-secretase [4])	Compound	inhibition (CV-1)	further results
<= 4.8	33%	7.94 µM	5.9	O=C([O-])C[C@@H]1CCN([C@H](c2ccc(C(F)(F)F)cc2)c2ccc(C(F)(F)F)nc2)[C@H](c2ccc(C(F)(F)F)cc2)C1.[Na+]	–	–
4.8	–	> 20 µM	5.9	Cc1cccc([C@@H](CCC(C)C)N2CC[C@@H](CC(=O)[O-])C[C@H]2c2ccc(C(F)(F)F)cc2)n1.[Na+]	4%	–
< 4.7	20%	> 20 µM	5	CC[C@H](c1ccc(C(F)(F)F)nc1)N1CC[C@@H](CC(=O)[O-])C[C@H]1c1ccc(C(F)(F)F)cc1.[Na+]	10%	–
5.1	–	15.8 µM	5.9	CCCCC[C@H](c1ccc(C(F)(F)F)nc1)N1CC[C@@H](CC(=O)[O-])C[C@H]1c1ccc(C(F)(F)F)cc1.[Na+]	–	–
4.9	–	3.98 µM	6.4	CC(C)CC[C@H](c1ccnc(C(F)(F)F)n1)N1CC[C@@H](CC(=O)[O-])C[C@H]1c1ccc(C(F)(F)F)cc1.[Na+]	–	–
< 4.7	17%	25.1 µM	6.1	CC(C)CC[C@H](c1ncc(C(F)(F)F)cn1)N1CC[C@@H](CC(=O)[O-])C[C@H]1c1ccc(C(F)(F)F)cc1.[Na+]	–	Vd [11]: 1.2 L/kg; half-life [12]: 3 h; bioavailability [13]: 95%; Vd [14]: 3 L/kg; half-life [15]: 3.1 h; clearance [16]: 0.3 L/h/kg; clearance [17]: 0.54 L/h/kg; bioavailability [18]: > 100%
4.7	–	20 µM	6.4	CC(C)CC[C@H](c1cnc(C(F)(F)F)nc1)N1CC[C@@H](CC(=O)[O-])C[C@H]1c1ccc(C(F)(F)F)cc1.[Na+]	–	–
4.9	–	12.6 µM	6.5	CC(C)CC[C@H](c1ccc(C(F)(F)F)cn1)N1CC[C@@H](CC(=O)[O-])C[C@H]1c1ccc(C(F)(F)F)cc1.[Na+]	–	–
4.8	–	5.01 µM	6.3	CCCCCC[C@H](c1ccc(C(F)(F)F)nc1)N1CC[C@@H](CC(=O)[O-])C[C@H]1c1ccc(C(F)(F)F)cc1.[Na+]	–	pIC50 (Gamma-secretase [5]): 4; IC50 (SH-SY5Y): > 100 µM; Activity [6]: Dose-dependent effect; pIC50 (Gamma-secretase [7]): 6; pIC50 (Gamma-secretase [8]): 4.6; Activity [9]: Dose-dependent effect; pEC50 (Gamma-secretase [10]): 6.3
7.4	–	0.316 µM	7.4	CC(C)[C@H](O)C(=O)N[C@@H](C)C(=O)N[C@@H]1C(=O)N(C)CCc2ccccc21 [SEMAGACESTAT]	–	pIC50 (Gamma-secretase [5]): 7; IC50 (SH-SY5Y): > 100 µM; Activity [6]: Dose-dependent effect; pIC50 (Gamma-secretase [7]): 6.9; pIC50 (Gamma-secretase [8]): 6.7; Activity [9]: Dose-dependent effect; pEC50 (Gamma-secretase [10]): 6.9
